PERK inh – human PERK inhibition, primary cell-based screen; Q9NZJ5; CHO PERK-DD fusion, SEAP luminescence translation reporter; inhibition, % at 5.6 µM; hit rate 0.17% among 220,000;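 active means inhibition above the mean inhibition of all tested compounds plus 3 SD, set separately per screening campaign, cut at about 2.9% in these data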;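 further: PERK kinase domain activated by AP20187 dimerizer at 100 nM; 0% = DMSO with dimerizer and 100% = rapamycin at 8.4 µM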
APP 5'UTR act – APP 5'UTR luciferase reporter activation; SH-SY5Y APP 5'UTR luciferase reporter, luminescence; zero percent = DMSO vehicle wells; hit rate 1% among 190,000; activation, % at 2 µM;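 active means activation above a set limit, based on mean plus 3 SD of controls, cut at about 140% in these data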
STAT1 act – increases IFN-gamma driven STAT1 reporter signal; NIH 3T3 STAT1-luciferase reporter, luminescence; 100% = IFN-gamma alone, no compound; hit rate 2.6% among 200,000; activation (% of control), % at 5.5 µM;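 active means activation above the screen-wide mean activation plus 3 SD, cut at about 130% in these data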;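 further: raw ratio to IFN-gamma control signal so 100% means no change and 0% no light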
NF-kB neuron act – raises NF-kB expression in human neuronal cells. fold change at 12.5 µM. hit rate 1.6% among 190,000. AID 1239. NF-kB reporter expression; stronger effect = higher value; in the data active means fold change above about 3.3
AHR act – activators of human aryl hydrocarbon receptor. P35869. AHR-responsive luciferase reporter cells, luminescence. activation, % at 5 µM. hit rate 2.5% among 320,000. AID 2796; in the data active means activation above about 47%;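 further: 0% = vehicle wells and 100% = reference agonist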
Mdm2 ligase inh – blocks human Mdm2 ubiquitin ligase activity | signal enhancement, % at 5 µM | AID 1230 | hit rate 0.11% among 210,000 | cell-based MDM2 ubiquitination luciferase reporter, 2 h; 0 = plate control, 100 = twice control, blank-subtracted | Q00987;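 active means signal enhancement of 30% or more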;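 further: luminescence tracks abundance of the self-degrading MDM2-luciferase fusion protein; higher signal means inhibition of MDM2 E3 ligase activity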
Target sequence (Q00987 whole entry, looked up, the tested form may be a part): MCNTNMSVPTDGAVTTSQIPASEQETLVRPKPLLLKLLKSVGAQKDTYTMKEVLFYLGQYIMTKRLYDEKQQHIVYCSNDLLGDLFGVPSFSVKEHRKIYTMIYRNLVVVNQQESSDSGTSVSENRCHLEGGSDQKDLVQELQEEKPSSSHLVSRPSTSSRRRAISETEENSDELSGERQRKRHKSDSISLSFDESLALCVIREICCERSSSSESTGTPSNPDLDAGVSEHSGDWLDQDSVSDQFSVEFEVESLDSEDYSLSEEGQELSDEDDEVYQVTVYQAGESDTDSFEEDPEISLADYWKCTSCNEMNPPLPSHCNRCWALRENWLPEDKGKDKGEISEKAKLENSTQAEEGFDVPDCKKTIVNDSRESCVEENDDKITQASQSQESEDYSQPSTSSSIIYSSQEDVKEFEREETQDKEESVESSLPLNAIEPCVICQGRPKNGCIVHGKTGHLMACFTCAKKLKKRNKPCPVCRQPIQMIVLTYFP
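Assay system: stable mammalian line carrying autodegrading MDM2–luciferase fusion reporter; Input: 2000 cells in each well; Compound dosing: single-point 5 µM; Schedule: 2 h compound exposure at 37 °C; Signal: SteadyLite luciferase luminescence after 15 min room-temperature reagent incubation; Evaluation: % luminescence enhancement versus blank-corrected plate control mean; Benchmarks: plate controls and plate blanks.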
* marks the source's active call; other numbers are inactive results; x = no result shown. Rows were chosen to be rich in hits. Some 4.5% of all compounds tested hit in one or more screens of this group.

SMILES	PERK inh	APP 5'UTR act	STAT1 act	NF-kB neuron act	AHR act	Mdm2 ligase inh
O=C(O)CCNc1cc(N2CCN(C(=O)c3ccco3)CC2)c2noc3c2c1C(=O)c1ccccc1-3	x	x	x	x	57*	x
COc1c(O)cc2c(c1O)C(=O)CC(c1ccccc1)O2 (stereo not drawn)	1	35	110	1.8	x	-4
CNC(=O)NNC(=O)c1csc(-c2ccc(C(F)(F)F)cc2Cl)n1	3	x	x	x	8	-13
O=C(COC(=O)c1ccc(Br)cc1)NC(=O)NCc1ccccc1	x	x	x	x	0	x
Cc1cc(Cl)cc(C)c1OCCCCn1ccnc1	0	11	95	0.74	18	-7
COc1ccc(C2NC(=O)c3ccccc3O2)cc1OC (stereo not drawn)	0	6	91	1.1	0	-12
c1csc(CSc2nnc3sc4ccccc4n23)c1	0	43	132*	2.7	34	7
Cc1sc(NC(=S)Nc2ccc(F)cc2)c(C(N)=O)c1C	0	9	99	1.1	81*	-2
Cc1cc(C)c(C(=O)COC(=O)C2CCN(c3ccc(C(F)(F)F)cn3)CC2)c(C)c1	x	x	x	x	1	x
O=[N+]([O-])c1ccc(O)c(C=Nc2ccc3nc(-c4ccccc4)[nH]c3c2)c1	1	75	140*	1.8	67*	-13
Cc1ccc([N+](=O)[O-])cc1-c1ccc(/C=C(\C#N)c2[nH]nc(N)c2C#N)o1	0	42	140*	1.4	29	-4
CN(C)c1ccc(C(CNS(=O)(=O)c2ccc(F)c(F)c2)c2c[nH]c3ccccc23)cc1 (stereo not drawn)	0	10	108	1	68*	0
COc1cccc(CN(C)C(=O)CNC(=O)c2ccc3c(c2)OCO3)c1OC	x	x	x	x	2	x
C=C(C)COc1ccc2c3c(c(=O)oc2c1OCC(=C)C)CCC3	1	-12	100	3.5*	6	-6
CCCCc1cc(=O)oc2cc(C)cc(OCC(=O)NCc3cccnc3)c12	x	x	x	x	17	x
Cc1cc(C)c(S(C)(=O)=O)c(Oc2cccc(C(F)(F)F)c2)n1	0	5	96	1.1	2	-10
N#C/C(=C\c1c[nH]c2ccccc12)C(=O)NC1CCCC1	x	x	x	x	64*	x
c1ccc2sc(NCC3CCCO3)nc2c1 (stereo not drawn)	1	50	136*	1.2	18	-11
Cc1ccc(-c2nc(CS(=O)CC(=O)NCc3ccc4c(c3)OCO4)c(C)o2)cc1 (stereo not drawn)	x	x	x	x	3	x
O=c1cc(CN2CCN(S(=O)(=O)c3ccccc3[N+](=O)[O-])CC2)nc2sccn12	2	11	90	1.1	-1	-10
CN(C)/C=N/C(=S)Nc1ccc(Cl)cc1Cl	0	13	132*	1.7	5	-3
COc1ccccc1CCC(=O)Nc1ccc2c(c1)CN(Cc1ccc(CO)o1)CC2	x	x	x	x	10	x
COc1ccc2nc(NC(=O)c3sc4nc(C)cc(C)c4c3N)sc2c1	0	x	x	x	4	x
C=CCn1c(=O)/c(=C/c2ccc(F)cc2)s/c1=C(\C#N)c1nnc2n1CCCCC2	0	6	103	0.93	-3	-1
Cc1nc(Nc2ccncc2)c2oc3ccccc3c2n1	2	-5	104	2	29	-7
SMILES	PERK inh	APP 5'UTR act	STAT1 act	NF-kB neuron act	AHR act	Mdm2 ligase inh
COc1ccccc1OCC#CCn1ccnc1	2	-5	102	1.1	60*	-3
NC(=O)CSc1nc2ccccc2c(=O)n1CCc1ccccc1	x	x	x	x	75*	x
Cc1cccc(C(=O)Oc2ccc(/C=N/O)cc2)c1	1	149*	135*	3.1	2	6
COc1c(F)c(F)c(C(=O)Nc2ccccc2N2CCN(C(C)=O)CC2)c(F)c1F	-1	-10	93	0.77	50*	-7
N#Cc1c(Cl)c(Cl)c2nnc(-c3ccc(Br)cc3)n2c1Cl	0	-1	92	1.2	55*	-14
Cc1ccc(Nc2nc(N)c([N+](=O)[O-])c(N3CCCC(C)C3)n2)cc1C (stereo not drawn)	0	-7	96	0.76	51*	-10
Cc1ccc(NC(=O)c2oc3ccccc3c2NC(=O)C2CCCO2)cc1C (stereo not drawn)	-1	176*	127	x	74*	-1
Clc1cc(Cl)c2nc(N3CCCCC3)sc2c1	-1	63	124	3.3*	25	-11
O=c1c(O)c(-c2ccc3c(c2)OCO3)oc2ccccc12	-1	31	98	1.2	69*	-12
Oc1ccc(/C=N/NC(=S)N/N=C/c2ccc(O)cc2)cc1	1	21	124	1.7	9	-36
N#Cc1nc(-c2cccs2)oc1N1CCOCC1	1	3	105	1.2	28	-3
N#Cc1c(SCC(=O)Nc2nncs2)sc2c(O)cc(=O)[nH]c12	x	x	x	x	50*	x
COc1ccc(C(C)C)cc1S(=O)(=O)n1ccnc1C	0	14	101	1.2	2	-14
Cc1nc2ccccc2nc1N/N=C/c1ccc(O)cc1	1	x	x	x	76*	-7
N#C/C(=C\c1ccc(N2CCOCC2)o1)C(=O)NC1CCCCC1	-2	x	x	x	-6	-13
COc1ccc(-n2nc([N+](=O)[O-])c(=NCCc3ccc(Cl)cc3)n2O)cc1	0	11	102	1.3	2	1
O=C(N/N=C/c1ccncc1)c1ccccc1	3.6*	5	96	1.3	9	-12
O=C1c2cccc3c(O)ccc(c23)C(=O)N1Cc1ccccc1	1	-8	98	0.9	21	-15
CCOc1ccc(N2CC(C(=O)NCc3ccc4c(c3)OCO4)CC2=O)cc1 (stereo not drawn)	x	x	x	x	1	x
CCC(C(=O)N/N=C(\C)c1cccnc1)c1ccccc1 (stereo not drawn)	x	x	x	x	9	x
C=C(C)COc1ccc2c(C)c(C)c(=O)oc2c1OCC(=C)C	-1	-1	100	1.3	5	-11
S=C(NCc1ccc2[nH]c3c(c2c1)CCCC3)Nc1ccccc1Cl	1	-20	94	0.82	58*	x
CC(C)n1cc(/C=C2\NC(=O)N(c3cccc(Cl)c3)C2=O)c2ccccc21	0	-5	96	1.1	41	-7
Clc1ccc(/C=N/Nc2nnc(Cl)c3ccccc23)cc1	0	6	117	2	28	-9
Cc1ccc(Nc2nc(N)nc(CSC(=S)N3CCOCC3)n2)cc1	0	46	126	2	20	3
SMILES	PERK inh	APP 5'UTR act	STAT1 act	NF-kB neuron act	AHR act	Mdm2 ligase inh
COc1ccc2nc(-c3ccc(F)cc3)sc2c1	x	x	x	x	5	x
COn1c(=O)c(-c2ccc(Cl)cc2)[n+]([O-])c2ccccc21	0	-7	98	1.4	72*	6
CCn1c(SCC(=O)NC2CCCCC2)nnc1-c1cccnc1	x	x	x	x	2	x
O=c1c2[nH]c3ccc(Cl)cc3c2ncn1CCN1CCCCC1	-1	8	101	1.5	11	-12
COc1ccc(NC(=S)NC(=O)/C=C/c2ccco2)c(OC)c1	x	x	x	x	68*	x
CC(=O)N(CCc1ccccc1C)Cc1cc2cc3c(cc2[nH]c1=O)OCO3	1	-6	101	1.2	61*	-6
CCOc1ccc(NC(=O)Nc2ccc3c(c2)nc(C)n3C)cc1	0	x	x	x	-7	x
Cc1nc(N)nc(Nc2ccc(C#N)cc2)c1Br	1	x	x	x	1	-7
Cn1nc(C(=O)OCC(=O)c2ccc(Cl)cc2)c2ccccc2c1=O	x	x	x	x	1	x

Screening results deposited in PubChem BioAssay by several laboratories.
